Shown are actives, neighbours in structure and some others; about 5.8% of the full set was active somewhere.
IDH1 R132H inh: inhibitors of IDH1 R132H reductase, primary screen, biochemical, plate reader, single point. Isocitrate dehydrogenase [NADP] cytoplasmic (Homo sapiens), O75874. diaphorase/resazurin fluorescence, 60 min. inhibition, % at 10 µM. hit rate 0.18% among 70,000. AID 624101, 2012; in the data active = inhibition above about 34%; inconclusive = no clear call, values can overlap the other calls; inactive = below about 11%;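 note: 0% = DMSO and 100% = no enzyme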
Target sequence (O75874 whole entry R132H): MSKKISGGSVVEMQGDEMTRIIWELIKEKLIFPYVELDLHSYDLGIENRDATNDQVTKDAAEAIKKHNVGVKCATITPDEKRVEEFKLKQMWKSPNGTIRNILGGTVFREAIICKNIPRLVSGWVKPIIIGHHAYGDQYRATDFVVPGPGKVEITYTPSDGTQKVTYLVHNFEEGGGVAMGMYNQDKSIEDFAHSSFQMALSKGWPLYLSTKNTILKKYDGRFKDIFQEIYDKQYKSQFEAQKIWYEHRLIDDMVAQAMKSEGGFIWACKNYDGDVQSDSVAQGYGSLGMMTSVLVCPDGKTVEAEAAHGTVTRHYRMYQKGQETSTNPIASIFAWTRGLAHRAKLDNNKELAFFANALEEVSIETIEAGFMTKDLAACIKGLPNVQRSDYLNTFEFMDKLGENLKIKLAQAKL
KDM4C inh: inhibitors of GASC-1 (KDM4C) histone demethylase, primary screen, biochemical, single concentration HTS; inhibition, % at 12.5 µM; AID 720574, 2013; GST-KDM4C 2-372, H3K9me3 peptide, LANCE TR-FRET; hit rate 0.15% among 96,000; Lysine-specific demethylase 4C (Homo sapiens), Q9H3R0;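 active = mean replicate inhibition above about 25%, with at least 55% of replicates also reaching it, limit read from the data, passing the limit was not always enough; inconclusive = only one of those two conditions met; inactive = neither condition met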
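Material: N-terminal GST-fused human GASC-1 (KDM4C) fragment, residues 2-372. Input: 10 nM enzyme. Incubation: enzyme reaction 30 min, then detection 60 min, both room temperature. Doses: one test concentration per compound. Read-out basis: inhibition from TR-FRET ratio decrease. Detection: LANCE TR-FRET, excitation 340 nm, emissions 618 and 671 nm.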
Pf Dd2 inh: P. falciparum Dd2 growth inhibitors, primary screen, SYBR Green fluorescence, single dose replicates; 72 h; hits give low values; activity change, % at 10 µM; hit rate 2.3% among 94,000; in the data active = activity change below about -80%; inconclusive = no clear call, values can overlap the other calls
T cruzi growth-1: T. cruzi intracellular proliferation inhibitors, primary screen, cell-based, beta-gal Tulahuen parasites, NIH3T3 host, luminescence. T. cruzi beta-gal in NIH3T3, GalScreen luminescence, 90 h. inhibition, % at 8.34 µM. hit rate 5.9% among 77,000. AID 624255, 2012;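 active = mean inhibition above about 93%, with at least 55% of replicates each passing it, limit read from the data, passing the limit was not always enough; inconclusive = only one of those two conditions holds; inactive = neither condition holds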
T cruzi growth-2: T. cruzi intracellular proliferation inhibitors, confirmation, cell-based, NIH3T3 host, beta-gal parasite, luminescence, cherry-pick; shares compounds with T cruzi growth-1; T. cruzi beta-gal in NIH3T3, GalScreen luminescence, 90 h; inhibition, % at 8.35 µM; hit rate 72% among 5,600; AID 651739, 2012;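 active = mean replicate inhibition above about 95% and at least 55% of replicates individually reaching it, limit read from the data; inconclusive = only one of the two criteria is met; inactive = neither criterion is met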
T cruzi growth-3: inhibitors of intracellular T. cruzi replication, confirmation, NIH3T3 host cells, beta-gal parasites, cherry-pick, set 2; shares compounds with T cruzi growth-1; T. cruzi beta-gal in NIH3T3, GalScreen luminescence, 90 h; inhibition, % at 2.09 µM; hit rate 21% among 5,600;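 active = mean inhibition above about 95%, with at least 55% of replicates also reaching it, limit read from the data; inconclusive = meets just one of the two conditions; inactive = meets neither condition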;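 note: plate controls were neutral control median for no effect and positive control median for full effect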
NIH3T3 tox: cytotoxicity in mouse NIH/3T3 fibroblasts, confirmation, cytotoxicity control for T. cruzi proliferation inhibitor project, cell-based, cherry-pick, single point. AID 651742, 2012. cytotoxicity (signal decrease), % at 8.35 µM. hit rate 14% among 5,600. NIH/3T3 viability, CellTiter-Glo ATP luminescence, 90 h. shares compounds with T cruzi growth-1;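 active = mean signal decrease across replicates above about 35% based on untreated-well scatter, with enough replicates individually passing, limit read from the data; inconclusive = no rule stated though some were filed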;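 note: 0% = median of neutral control wells and 100% = median of positive control wells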
3T3 cytotox 2: NIH/3T3 fibroblast cytotoxicity, confirmation, cytotoxicity control, cell-based, cherry-pick, single point, set 2 | NIH/3T3 viability, CellTiter-Glo ATP luminescence, 90 h | shares compounds with T cruzi growth-1 | inhibition, % at 24.9 µM | hit rate 56% among 5,600;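 active = mean loss of cell viability signal at or above a set limit, and enough replicates individually reaching it; inconclusive = meets only the mean limit or only the replicate share; inactive = meets neither condition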;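 note: 0% = median of neutral control wells and 100% = median of positive control wells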
* marks the source's active call; other numbers are inactive results; u = inconclusive; x = no result given.

SMILES	IDH1 R132H inh	KDM4C inh	Pf Dd2 inh	T cruzi growth-1	T cruzi growth-2	T cruzi growth-3	NIH3T3 tox	3T3 cytotox 2
COc1ccc(S(=O)(=O)N(C)C[C@@H]2OCCCC[C@H](C)Oc3ccc(NC(=O)Nc4ccccc4)cc3C(=O)N([C@@H](C)CO)C[C@@H]2C)cc1	0	-1	-86*	u	105*	72	7	25
C[C@@H]1CN([C@H](C)CO)C(=O)Cc2cc(NS(=O)(=O)c3ccc(Cl)cc3)ccc2O[C@H]1CN(C)Cc1ccc(C(=O)Nc2ccccc2N)cc1	x	-1	-41	x	x	x	x	x
COC(=O)c1cc(NC(=O)COc2ccc(Cl)cc2C)cc(C(=O)OC)c1	0	x	x	x	x	x	x	x
CS(=O)(=O)N(CC(=O)Nc1ccc(I)cc1)c1cccc2ccccc12	1	x	x	x	x	x	x	x
Cn1nnnc1SCC(=O)Nc1cc(Cl)cc(Cl)c1	0	x	x	x	x	x	x	x
O=C(CCc1nc(-c2ccccc2F)no1)Nc1ccccc1[N+](=O)[O-]	0	x	x	x	x	x	x	x
CCS(=O)(=O)N1CCCCN2[C@H](C1)[C@H](c1ccc(C#Cc3ccccn3)cc1)[C@@H]2CO	x	0	-19	96*	94	54	-2	1
COc1ccccc1-c1ccc2c(c1)O[C@H](CN(C)S(=O)(=O)c1ccc(F)cc1)[C@@H](C)CN([C@H](C)CO)S2(=O)=O	1	1	-56	92	x	x	x	x
Cc1cc(C)c(S(=O)(=O)N(CC(=O)Nc2ccccc2C(F)(F)F)C2CCCCC2)c(C)c1	0	x	x	x	x	x	x	x
C[C@@H]1CN([C@@H](C)CO)C(=O)c2cccc(NC(=O)Nc3ccc(F)cc3)c2O[C@@H]1CN(C)C(=O)Nc1ccc(C(F)(F)F)cc1	4	-1	-76	u	111*	5	24	40*
CC(C)(c1ccc(NS(=O)(=O)C(F)(F)F)cc1)c1ccc(C(C)(C)c2cccc(NS(=O)(=O)C(F)(F)F)c2)cc1	14	x	x	x	x	x	x	x
CCCNC(=O)N1[C@@H](CO)[C@@H](c2ccccc2)[C@@H]1CNC(=O)c1cccc(F)c1	x	-2	-71	122*	81	-9	6	40*
O=C(Nc1cc(F)ccc1F)N1CCCCN2[C@H](CO)[C@H](c3ccc(-c4ccncc4)cc3)[C@H]2C1	x	-1	-19	101*	111*	80	7	19
C[C@H](CO)N1C[C@H](C)[C@H](CN(C)C(=O)c2cccc(F)c2)Oc2cc(-c3ccncc3)ccc2S1(=O)=O	6	0	-43	109*	89	80	3	28
COc1ccc(CN(C)C[C@H]2OCCCC[C@H](C)Oc3ccc(NS(=O)(=O)c4ccccc4)cc3C(=O)N([C@@H](C)CO)C[C@H]2C)cc1	x	-1	-69	103*	109*	42	24	90*
CCC(=O)N1CC[C@@H]2[C@H]1c1cc(-c3ccccc3F)ccc1N(C)[C@@H]2CO	x	1	30	100*	104*	16	-10	9
COc1cc(C(=O)Nc2ccc(Oc3ncnc4sc(C)c(C)c34)cc2)cc(OC)c1OC	0	x	x	x	x	x	x	x
C[C@H](CO)N1C[C@H](C)[C@@H](CN(C)Cc2ccc(C(=O)O)cc2)Oc2ncc(C#CCN(C)C)cc2C1=O	-1	3	5	-21	x	x	x	x
C/C=C/c1ccc([C@H]2[C@@H](CNC(=O)CC3CC3)N(C(=O)CC)[C@H]2CO)cc1	x	0	1	103*	52	12	6	12
Cc1ccc(-c2ccc([C@@H]3[C@@H](CO)N4CCCCN(C(=O)Nc5ccccc5)C[C@@H]34)cc2)cc1	x	-1	-14	110*	106*	72	26	104*
COc1cc(NC(=O)C(C)Oc2ccc(Cl)cc2Cl)c(C(=O)O)cc1OC (configuration not stated)	1	x	x	x	x	x	x	x
C[C@@H]1CN([C@H](C)CO)C(=O)c2cccc(NC(=O)c3ccc(-c4nccs4)cc3)c2O[C@@H]1CN(C)Cc1ccc(C(F)(F)F)cc1	-12	-1	-46	106	x	x	x	x
COc1ccc(OC)c(N(CC(=O)Nc2ccc(Br)cc2F)S(C)(=O)=O)c1	0	x	x	x	x	x	x	x
C[C@@H]1CCCCO[C@H](CN(C)Cc2ccc3c(c2)OCO3)[C@@H](C)CN([C@H](C)CO)C(=O)c2cc(NC(=O)Nc3ccc(C(F)(F)F)cc3)ccc2O1	3	-1	-47	u	94	113*	19	102*
CN1c2ccc(-c3ccc(F)cc3)cc2[C@@H]2[C@@H](CCN2C(=O)C2CCOCC2)[C@@H]1CO	x	0	2	98*	106*	87	4	-1
SMILES	IDH1 R132H inh	KDM4C inh	Pf Dd2 inh	T cruzi growth-1	T cruzi growth-2	T cruzi growth-3	NIH3T3 tox	3T3 cytotox 2
C[C@@H]1CN([C@@H](C)CO)S(=O)(=O)c2ccc(C3=CCCC3)cc2O[C@H]1CN(C)S(=O)(=O)c1ccc(F)cc1	0	-1	-59	116*	97*	99*	27	27*
C[C@@H]1CN([C@H](C)CO)C(=O)Cc2cc(NC(=O)CCCCCC(=O)Nc3ccccc3N)ccc2O[C@H]1CN(C)Cc1ccc2c(c1)OCO2	0	0	-40	35	x	x	x	x
N#C[C@@H]1[C@H](c2ccc(C#CC3CCCC3)cc2)[C@@H](CO)N1C(=O)c1cccc(F)c1	x	2	-55	x	x	x	x	x
COc1ccc(S(=O)(=O)Nc2cccc3c2O[C@@H](CN(C)Cc2ccc(Cl)c(Cl)c2)[C@H](C)CN([C@@H](C)CO)C3=O)cc1	1	0	-39	102*	110*	1	14	18
CC(C)Oc1ccccc1-c1nc(SCC(N)=O)n[nH]1	0	x	x	x	x	x	x	x
C[C@H](CO)N1C[C@H](C)[C@@H](CN(C)C(=O)C2CCC2)Oc2ncc(C#Cc3ccccc3F)cc2C1=O	0	-2	-32	103	x	x	x	x
C[C@@H]1CN([C@@H](C)CO)S(=O)(=O)c2ccc(C#CC3CC3)cc2O[C@@H]1CN(C)C(=O)Nc1cc(F)ccc1F	x	-3	-14	103*	114*	79	29	28*
OC[C@@H]1[C@H](c2ccc(C#Cc3ccccc3F)cc2)[C@H]2CN(Cc3cncnc3)CCCCN12	x	0	-76	118*	103*	96*	44*	105*
O=C(Nc1sc2c(c1C(=O)NCc1ccco1)CCCC2)c1ccc(Cl)cc1Cl	0	x	x	x	x	x	x	x
COc1ccc(CN(C)C[C@@H]2OCCCC[C@@H](C)Oc3ccc(NS(=O)(=O)c4ccccc4)cc3C(=O)N([C@H](C)CO)C[C@@H]2C)cc1	x	0	-25	-99	x	x	x	x
